Assay results taken from ChEMBL document CHEMBL2176978, “Fragment-based discovery of bromodomain inhibitors part 2: optimization of phenylisoxazole sulfonamides” (J Med Chem, 2012).
Values after ≈ are worked out from the molar mass of the structure shown.

Assays:
[1] = target: CREB-binding protein (Homo sapiens) (UniProt Q92793); assay: Inhibition of His6FLAG-tagged CREBBP expressed in Escherichia coli assessed as change in melting temperature at 100 uM by thermal shift assay
Method in brief: (§1)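 Thermal melt: protein heated with or without 100 μM compound, at least duplicate; Sypro orange at 1:1000 in PBS with 10% glycerol; ramp 1 °C/min, fluorescence read every 0.5 °C; ΔTm reported.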

[2] = Solubility of the compound at pH 5; type: physicochemical; conditions: buffer
[3] = target: Bromodomain-containing protein 2 (Homo sapiens, UniProt P25440); assay: Inhibition of His6FLAG-tagged BRD2-BD12 expressed in Escherichia coli assessed as change in melting temperature at 100 uM by thermal shift assay; method in brief: as §1
[4] = target: T1, E3 ubiquitin-protein ligase TRIM33 (Homo sapiens) (UniProt Q9UPN9); assay: Inhibition of His6FLAG-tagged TRIM33 isoform B expressed in Escherichia coli assessed as change in melting temperature at 100 uM by thermal shift assay; method in brief: as §1
T1 sequence (whole entry): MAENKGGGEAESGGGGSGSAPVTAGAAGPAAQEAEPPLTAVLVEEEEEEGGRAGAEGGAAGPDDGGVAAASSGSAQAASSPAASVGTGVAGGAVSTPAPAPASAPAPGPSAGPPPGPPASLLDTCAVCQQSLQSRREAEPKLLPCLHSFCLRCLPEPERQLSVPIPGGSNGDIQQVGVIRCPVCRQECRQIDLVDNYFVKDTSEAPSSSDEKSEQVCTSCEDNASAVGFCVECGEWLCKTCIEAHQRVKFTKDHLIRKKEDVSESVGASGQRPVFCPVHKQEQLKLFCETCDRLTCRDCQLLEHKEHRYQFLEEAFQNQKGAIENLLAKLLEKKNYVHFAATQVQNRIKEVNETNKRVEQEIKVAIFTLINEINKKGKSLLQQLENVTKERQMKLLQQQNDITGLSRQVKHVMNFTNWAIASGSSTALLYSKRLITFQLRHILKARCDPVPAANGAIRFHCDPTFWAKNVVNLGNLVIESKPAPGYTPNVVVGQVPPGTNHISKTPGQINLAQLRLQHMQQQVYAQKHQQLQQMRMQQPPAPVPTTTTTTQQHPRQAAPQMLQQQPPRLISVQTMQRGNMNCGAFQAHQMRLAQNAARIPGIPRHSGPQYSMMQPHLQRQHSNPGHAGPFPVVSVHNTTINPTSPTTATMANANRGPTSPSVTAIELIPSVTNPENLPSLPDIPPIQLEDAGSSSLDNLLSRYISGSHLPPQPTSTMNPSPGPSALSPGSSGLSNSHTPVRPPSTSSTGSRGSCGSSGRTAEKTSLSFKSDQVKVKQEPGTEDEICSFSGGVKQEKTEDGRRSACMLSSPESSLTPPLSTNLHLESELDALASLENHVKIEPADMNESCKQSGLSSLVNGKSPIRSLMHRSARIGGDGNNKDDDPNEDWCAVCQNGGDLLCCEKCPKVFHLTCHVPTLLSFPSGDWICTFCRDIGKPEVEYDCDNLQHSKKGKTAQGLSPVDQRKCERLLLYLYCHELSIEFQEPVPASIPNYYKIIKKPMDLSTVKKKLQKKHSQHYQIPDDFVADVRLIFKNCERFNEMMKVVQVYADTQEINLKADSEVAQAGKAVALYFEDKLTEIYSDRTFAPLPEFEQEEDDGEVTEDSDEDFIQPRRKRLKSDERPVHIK

[5] = Solubility of the compound at pH 7; type: physicochemical; conditions: buffer
[6] = target: Bromodomain-containing protein 3 (Homo sapiens, UniProt Q15059); assay: Inhibition of His6FLAG-tagged BRD3-BD12 expressed in Escherichia coli assessed as change in melting temperature at 100 uM by thermal shift assay; method in brief: as §1
[7] = target: T2, ATPase family AAA domain-containing protein 2B (Homo sapiens) (UniProt Q9ULI0); assay: Inhibition of His6FLAG-tagged ATD2B expressed in Escherichia coli assessed as change in melting temperature at 100 uM by thermal shift assay; method in brief: as §1
T2 sequence (whole entry): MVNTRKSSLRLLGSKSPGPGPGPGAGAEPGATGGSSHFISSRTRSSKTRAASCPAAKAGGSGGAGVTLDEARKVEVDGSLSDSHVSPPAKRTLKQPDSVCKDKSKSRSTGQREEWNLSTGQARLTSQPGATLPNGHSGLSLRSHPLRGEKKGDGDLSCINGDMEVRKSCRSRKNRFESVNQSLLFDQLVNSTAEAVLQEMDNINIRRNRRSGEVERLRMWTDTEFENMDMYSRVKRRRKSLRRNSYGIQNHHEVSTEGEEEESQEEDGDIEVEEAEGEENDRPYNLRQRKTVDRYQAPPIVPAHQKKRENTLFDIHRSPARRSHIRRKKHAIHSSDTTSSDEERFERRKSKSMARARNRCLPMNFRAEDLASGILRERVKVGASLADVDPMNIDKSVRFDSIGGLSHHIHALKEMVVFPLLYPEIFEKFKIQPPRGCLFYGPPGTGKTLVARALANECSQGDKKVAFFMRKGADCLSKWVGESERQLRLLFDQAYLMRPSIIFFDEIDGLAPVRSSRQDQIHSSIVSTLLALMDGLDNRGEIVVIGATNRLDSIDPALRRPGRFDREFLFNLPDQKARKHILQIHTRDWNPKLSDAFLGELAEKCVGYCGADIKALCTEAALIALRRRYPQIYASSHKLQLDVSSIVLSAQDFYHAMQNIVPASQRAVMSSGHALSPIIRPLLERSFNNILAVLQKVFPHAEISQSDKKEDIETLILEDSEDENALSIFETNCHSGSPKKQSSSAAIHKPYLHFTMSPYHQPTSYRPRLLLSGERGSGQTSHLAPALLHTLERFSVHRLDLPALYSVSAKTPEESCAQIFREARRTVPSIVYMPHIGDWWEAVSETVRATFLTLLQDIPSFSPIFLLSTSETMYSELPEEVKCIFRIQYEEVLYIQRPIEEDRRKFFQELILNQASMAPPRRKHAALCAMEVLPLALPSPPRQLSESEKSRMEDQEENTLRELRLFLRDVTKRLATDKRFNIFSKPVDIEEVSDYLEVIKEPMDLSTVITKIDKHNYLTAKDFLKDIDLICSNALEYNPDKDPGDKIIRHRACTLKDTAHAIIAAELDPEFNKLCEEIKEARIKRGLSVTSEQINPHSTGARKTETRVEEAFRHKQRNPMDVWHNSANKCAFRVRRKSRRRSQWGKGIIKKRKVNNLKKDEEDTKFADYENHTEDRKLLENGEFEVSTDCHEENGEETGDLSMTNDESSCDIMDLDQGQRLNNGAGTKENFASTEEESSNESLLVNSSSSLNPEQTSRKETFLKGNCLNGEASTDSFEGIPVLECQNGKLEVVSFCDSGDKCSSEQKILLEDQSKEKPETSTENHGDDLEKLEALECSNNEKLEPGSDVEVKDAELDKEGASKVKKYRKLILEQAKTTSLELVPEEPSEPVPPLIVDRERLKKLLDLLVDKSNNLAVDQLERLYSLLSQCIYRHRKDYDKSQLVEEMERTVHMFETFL

Chain of Bromodomain-containing protein 2 (P25440 whole entry, looked up, canonical isoform): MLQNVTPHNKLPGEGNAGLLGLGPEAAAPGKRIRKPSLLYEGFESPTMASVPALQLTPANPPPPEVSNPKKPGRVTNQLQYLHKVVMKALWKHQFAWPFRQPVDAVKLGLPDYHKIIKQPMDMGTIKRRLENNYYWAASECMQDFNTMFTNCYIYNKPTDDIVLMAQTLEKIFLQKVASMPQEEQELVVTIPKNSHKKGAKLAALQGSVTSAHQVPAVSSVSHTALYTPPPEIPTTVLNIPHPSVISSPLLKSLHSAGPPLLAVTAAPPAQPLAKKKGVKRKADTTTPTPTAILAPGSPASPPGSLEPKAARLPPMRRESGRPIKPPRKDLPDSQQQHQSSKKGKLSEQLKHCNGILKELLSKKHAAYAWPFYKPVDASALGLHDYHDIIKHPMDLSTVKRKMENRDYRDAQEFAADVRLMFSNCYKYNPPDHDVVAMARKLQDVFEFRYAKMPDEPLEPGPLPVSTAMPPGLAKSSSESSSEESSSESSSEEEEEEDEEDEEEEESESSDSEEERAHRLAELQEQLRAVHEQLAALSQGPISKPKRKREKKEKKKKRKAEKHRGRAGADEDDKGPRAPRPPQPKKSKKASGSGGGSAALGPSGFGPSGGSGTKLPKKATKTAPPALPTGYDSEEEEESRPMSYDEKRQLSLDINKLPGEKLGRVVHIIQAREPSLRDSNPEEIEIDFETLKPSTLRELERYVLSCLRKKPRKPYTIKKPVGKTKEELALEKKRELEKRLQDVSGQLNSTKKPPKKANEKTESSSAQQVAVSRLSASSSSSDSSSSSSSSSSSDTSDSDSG
Chain of CREB-binding protein (Homo sapiens) (Q92793 2-2442 limits assumed): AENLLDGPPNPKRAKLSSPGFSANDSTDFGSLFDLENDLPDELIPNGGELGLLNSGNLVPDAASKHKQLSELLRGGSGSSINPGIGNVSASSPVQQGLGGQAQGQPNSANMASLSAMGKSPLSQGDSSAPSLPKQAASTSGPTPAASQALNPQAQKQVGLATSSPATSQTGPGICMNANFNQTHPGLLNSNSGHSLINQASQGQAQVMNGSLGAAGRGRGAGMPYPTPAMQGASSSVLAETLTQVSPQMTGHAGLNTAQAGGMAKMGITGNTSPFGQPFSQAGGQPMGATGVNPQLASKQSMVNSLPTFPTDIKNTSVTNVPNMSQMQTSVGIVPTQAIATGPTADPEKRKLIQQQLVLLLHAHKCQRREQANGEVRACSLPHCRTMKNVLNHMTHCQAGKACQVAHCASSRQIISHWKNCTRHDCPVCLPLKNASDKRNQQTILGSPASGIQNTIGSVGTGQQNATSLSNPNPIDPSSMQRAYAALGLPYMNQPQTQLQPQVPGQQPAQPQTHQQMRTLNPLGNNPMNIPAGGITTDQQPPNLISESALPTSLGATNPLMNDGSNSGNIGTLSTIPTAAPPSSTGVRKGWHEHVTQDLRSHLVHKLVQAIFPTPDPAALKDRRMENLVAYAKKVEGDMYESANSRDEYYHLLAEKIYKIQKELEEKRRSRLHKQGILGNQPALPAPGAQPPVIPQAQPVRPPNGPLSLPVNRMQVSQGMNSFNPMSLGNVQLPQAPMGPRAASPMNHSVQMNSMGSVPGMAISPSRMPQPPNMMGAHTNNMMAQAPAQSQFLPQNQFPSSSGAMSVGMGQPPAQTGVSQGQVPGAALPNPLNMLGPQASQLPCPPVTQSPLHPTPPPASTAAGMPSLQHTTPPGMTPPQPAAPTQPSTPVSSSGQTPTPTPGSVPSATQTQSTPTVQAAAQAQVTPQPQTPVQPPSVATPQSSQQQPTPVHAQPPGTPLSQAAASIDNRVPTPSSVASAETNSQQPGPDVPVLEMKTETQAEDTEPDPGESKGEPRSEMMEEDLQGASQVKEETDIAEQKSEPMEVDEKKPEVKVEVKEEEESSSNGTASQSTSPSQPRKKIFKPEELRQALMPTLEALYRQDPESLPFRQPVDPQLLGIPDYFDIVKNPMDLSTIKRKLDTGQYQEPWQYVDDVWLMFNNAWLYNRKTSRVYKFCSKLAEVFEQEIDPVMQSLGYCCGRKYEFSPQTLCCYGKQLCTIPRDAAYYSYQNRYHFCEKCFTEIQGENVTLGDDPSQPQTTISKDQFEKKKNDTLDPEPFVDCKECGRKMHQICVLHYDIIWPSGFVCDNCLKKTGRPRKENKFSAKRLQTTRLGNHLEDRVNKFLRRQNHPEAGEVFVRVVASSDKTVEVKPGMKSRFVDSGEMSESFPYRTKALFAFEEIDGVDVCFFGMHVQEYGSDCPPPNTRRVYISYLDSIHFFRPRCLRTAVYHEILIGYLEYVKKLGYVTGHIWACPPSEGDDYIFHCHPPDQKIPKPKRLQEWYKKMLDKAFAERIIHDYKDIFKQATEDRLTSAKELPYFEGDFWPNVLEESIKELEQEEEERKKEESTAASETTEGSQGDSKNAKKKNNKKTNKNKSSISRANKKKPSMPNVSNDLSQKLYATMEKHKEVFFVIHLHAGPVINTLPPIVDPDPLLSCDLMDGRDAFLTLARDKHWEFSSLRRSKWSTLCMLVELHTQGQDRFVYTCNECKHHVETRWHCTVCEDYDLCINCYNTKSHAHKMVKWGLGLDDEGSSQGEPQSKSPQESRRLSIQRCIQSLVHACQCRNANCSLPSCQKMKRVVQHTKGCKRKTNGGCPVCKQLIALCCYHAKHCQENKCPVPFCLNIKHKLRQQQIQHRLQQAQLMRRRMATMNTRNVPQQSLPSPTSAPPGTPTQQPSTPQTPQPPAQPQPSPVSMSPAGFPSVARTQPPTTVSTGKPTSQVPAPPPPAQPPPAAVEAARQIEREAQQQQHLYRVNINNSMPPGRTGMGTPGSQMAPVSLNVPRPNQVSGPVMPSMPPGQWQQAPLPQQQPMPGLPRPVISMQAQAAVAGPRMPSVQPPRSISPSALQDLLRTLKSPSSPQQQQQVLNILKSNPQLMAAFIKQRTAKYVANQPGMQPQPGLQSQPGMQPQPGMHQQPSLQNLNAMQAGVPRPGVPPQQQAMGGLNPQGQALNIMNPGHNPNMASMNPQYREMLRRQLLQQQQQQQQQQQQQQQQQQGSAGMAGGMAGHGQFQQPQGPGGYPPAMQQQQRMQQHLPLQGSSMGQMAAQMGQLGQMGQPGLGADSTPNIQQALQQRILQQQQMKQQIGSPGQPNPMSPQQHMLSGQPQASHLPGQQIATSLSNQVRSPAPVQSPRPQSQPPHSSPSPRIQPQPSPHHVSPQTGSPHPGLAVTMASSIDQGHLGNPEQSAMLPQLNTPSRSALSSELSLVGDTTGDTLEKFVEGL
Chain of Bromodomain-containing protein 3 (Q15059 2-726 limits assumed): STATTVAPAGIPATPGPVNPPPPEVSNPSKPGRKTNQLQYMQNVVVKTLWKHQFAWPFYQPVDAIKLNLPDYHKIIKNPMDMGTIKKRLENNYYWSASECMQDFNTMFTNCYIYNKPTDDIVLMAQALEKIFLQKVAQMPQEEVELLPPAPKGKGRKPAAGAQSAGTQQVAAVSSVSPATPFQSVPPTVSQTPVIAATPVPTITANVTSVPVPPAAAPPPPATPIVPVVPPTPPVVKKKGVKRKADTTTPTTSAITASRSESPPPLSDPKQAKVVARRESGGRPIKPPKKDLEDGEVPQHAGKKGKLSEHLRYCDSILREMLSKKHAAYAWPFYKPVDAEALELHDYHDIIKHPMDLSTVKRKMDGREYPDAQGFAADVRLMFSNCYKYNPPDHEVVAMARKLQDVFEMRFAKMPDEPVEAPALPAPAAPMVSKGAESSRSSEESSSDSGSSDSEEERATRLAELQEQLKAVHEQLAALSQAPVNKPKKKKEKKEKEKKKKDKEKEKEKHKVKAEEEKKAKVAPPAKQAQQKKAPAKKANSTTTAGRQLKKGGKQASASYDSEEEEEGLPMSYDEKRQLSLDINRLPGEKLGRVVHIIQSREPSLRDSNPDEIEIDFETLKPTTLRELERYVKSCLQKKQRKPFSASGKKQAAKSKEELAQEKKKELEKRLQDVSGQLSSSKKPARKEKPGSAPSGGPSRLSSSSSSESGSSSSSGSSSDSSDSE

Cc1ccc(-c2c(C)noc2C)cc1S(=O)(=O)NC1CCCC1
ΔTm [1]: < 1 °C
solubility [2]: < 1 µg/mL
ΔTm [3]: 2 °C
ΔTm [4]: < 1 °C
solubility [5]: < 1 µg/mL
ΔTm [6]: 2 °C
ΔTm [7]: < 1 °C

Cc1noc(C)c1-c1ccc(OCCCN2CCOCC2)c(S(=O)(=O)NC2CCCC2)c1
ΔTm [1]: 1.5 °C
solubility [2]: 1120 µg/mL (≈ 2430 µM)
ΔTm [3]: 2 °C
ΔTm [4]: < 1 °C
solubility [5]: 210 µg/mL (≈ 453 µM)
ΔTm [6]: 2 °C
ΔTm [7]: < 1 °C
